Results as given in ChEMBL document CHEMBL4680183, “1,2,3-Triazole-Chalcone hybrids: Synthesis, in vitro cytotoxic activity and mechanistic investigation of apoptosis induction in multiple myeloma RPMI-8226” (Eur J Med Chem, 2020).

Assays:
Histone deacetylase 1 = Histone deacetylase 1 (Homo sapiens, UniProt Q13547); assay: Inhibition of HDAC1 in human RPMI-8226 cells incubated for 2 hrs by ELISA; type: cell-based
Summary of the method: (§1)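 Target levels measured by ELISA kits in RPMI-8226 cells. Cells were seeded and grown 24 h at 37 °C, then exposed 72 h to a semi-log series of concentrations. Sample was incubated 2 h at 37 °C, followed by detection reagents A and B (1 h each), TMB substrate and stop solution, with OD read at 450 nm. IC50 was taken from sigmoidal dose-response nonlinear regression of % activity.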

Histone deacetylase 2 = Histone deacetylase 2 (Homo sapiens, UniProt Q92769); assay: Inhibition of HDAC2 in human RPMI-8226 cells incubated for 2 hrs by ELISA; type: cell-based; summary of the method: as §1
Tubulin = assay: Inhibition of Tubulin in human RPMI-8226 cells incubated for 2 hrs by ELISA; type: cell-based; summary of the method: as §1
Histone deacetylase 3 = Histone deacetylase 3 (Homo sapiens, UniProt O15379); assay: Inhibition of HDAC3 in human RPMI-8226 cells incubated for 2 hrs by ELISA; type: cell-based; summary of the method: as §1
[1] = molecular target: Epidermal growth factor receptor (Homo sapiens, UniProt P00533); assay: Inhibition of EGFR in human RPMI-8226 cells incubated for 2 hrs by ELISA; type: cell-based
[2] = molecular target: Vascular endothelial growth factor receptor 2 (Homo sapiens, UniProt P35968); assay: Inhibition of VEGFR2 in human RPMI-8226 cells incubated for 2 hrs by ELISA; type: cell-based
Histone deacetylase 8 = molecular target: T1, Histone deacetylase 8 (Homo sapiens, UniProt Q9BY41); assay: Inhibition of HDAC8 in human RPMI-8226 cells incubated for 2 hrs by ELISA; type: cell-based; summary of the method: as §1
T1 sequence (Q9BY41 whole entry): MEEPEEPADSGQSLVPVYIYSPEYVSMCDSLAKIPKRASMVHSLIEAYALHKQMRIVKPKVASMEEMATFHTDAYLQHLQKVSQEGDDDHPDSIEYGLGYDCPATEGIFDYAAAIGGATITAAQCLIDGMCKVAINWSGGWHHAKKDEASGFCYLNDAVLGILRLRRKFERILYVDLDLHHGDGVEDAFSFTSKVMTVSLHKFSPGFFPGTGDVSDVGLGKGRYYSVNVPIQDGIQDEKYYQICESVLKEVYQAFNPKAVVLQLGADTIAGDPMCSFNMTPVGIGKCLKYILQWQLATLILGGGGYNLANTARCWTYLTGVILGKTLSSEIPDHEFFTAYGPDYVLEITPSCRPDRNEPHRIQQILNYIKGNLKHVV

RPMI-8226 [3] = assay: Induction of ROS accumulation in human RPMI-8226 cells incubated for 2 hrs by ELISA (reference value: 26.06 +/- […]); type: functional
RPMI-8226 [4] = assay: Induction of apoptosis in human RPMI-8226 cells assessed as PARP-1 level incubated for 24 hrs by ELISA (reference value: 0.151 +/- […]); type: functional
RPMI-8226 [5] = assay: Induction of apoptosis in human RPMI-8226 cells assessed as Caspase-7 level incubated for 24 hrs by ELISA (reference value: 0.359 +/- 0.016 ng/ml); type: functional
RPMI-8226 [6] = assay: Induction of apoptosis in human RPMI-8226 cells assessed as Caspase-3 level incubated for 24 hrs by ELISA (reference value: 35.3 pg/ml); type: functional
RPMI-8226 [7] = assay: Induction of apoptosis in human RPMI-8226 cells assessed as BAX level incubated for 24 hrs by ELISA (reference value: 56 +/- […]); type: functional
RPMI-8226 [8] = assay: Induction of apoptosis in human RPMI-8226 cells assessed as Caspase-9 level incubated for 24 hrs by ELISA (reference value: 1.63 +/- […]); type: functional
RPMI-8226 [9] = assay: Induction of apoptosis in human RPMI-8226 cells assessed as Bcl-2 level incubated for 24 hrs by ELISA (reference value: 4.857 +/- […]); type: functional

Histone deacetylase 1, sequence (Q13547 whole entry): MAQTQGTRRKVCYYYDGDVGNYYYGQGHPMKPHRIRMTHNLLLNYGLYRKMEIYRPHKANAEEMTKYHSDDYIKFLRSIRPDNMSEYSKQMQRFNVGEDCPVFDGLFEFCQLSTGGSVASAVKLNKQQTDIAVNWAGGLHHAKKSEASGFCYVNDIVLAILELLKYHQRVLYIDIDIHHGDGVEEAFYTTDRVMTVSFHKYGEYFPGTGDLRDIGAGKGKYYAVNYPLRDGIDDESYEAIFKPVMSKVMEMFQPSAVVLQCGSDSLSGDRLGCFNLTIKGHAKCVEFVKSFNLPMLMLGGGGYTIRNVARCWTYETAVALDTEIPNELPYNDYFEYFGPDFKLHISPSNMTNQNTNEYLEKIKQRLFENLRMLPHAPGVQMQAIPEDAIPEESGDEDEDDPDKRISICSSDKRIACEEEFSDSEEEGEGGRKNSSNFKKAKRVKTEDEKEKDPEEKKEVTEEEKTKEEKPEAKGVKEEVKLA
Histone deacetylase 2, sequence (Q92769 whole entry): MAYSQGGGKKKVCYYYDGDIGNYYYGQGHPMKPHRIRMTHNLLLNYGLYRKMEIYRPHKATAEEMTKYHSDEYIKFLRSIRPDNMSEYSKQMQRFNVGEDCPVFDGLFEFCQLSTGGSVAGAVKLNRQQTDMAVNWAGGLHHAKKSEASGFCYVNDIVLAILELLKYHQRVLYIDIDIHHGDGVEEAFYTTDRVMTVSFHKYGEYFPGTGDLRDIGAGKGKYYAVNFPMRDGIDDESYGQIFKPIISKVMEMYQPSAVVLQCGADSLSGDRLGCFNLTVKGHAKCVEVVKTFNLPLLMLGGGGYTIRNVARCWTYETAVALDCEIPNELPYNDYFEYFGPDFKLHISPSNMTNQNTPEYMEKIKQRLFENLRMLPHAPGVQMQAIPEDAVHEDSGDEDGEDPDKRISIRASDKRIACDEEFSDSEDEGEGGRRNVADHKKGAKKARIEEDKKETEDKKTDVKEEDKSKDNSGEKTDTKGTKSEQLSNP
Histone deacetylase 3, sequence (O15379 whole entry): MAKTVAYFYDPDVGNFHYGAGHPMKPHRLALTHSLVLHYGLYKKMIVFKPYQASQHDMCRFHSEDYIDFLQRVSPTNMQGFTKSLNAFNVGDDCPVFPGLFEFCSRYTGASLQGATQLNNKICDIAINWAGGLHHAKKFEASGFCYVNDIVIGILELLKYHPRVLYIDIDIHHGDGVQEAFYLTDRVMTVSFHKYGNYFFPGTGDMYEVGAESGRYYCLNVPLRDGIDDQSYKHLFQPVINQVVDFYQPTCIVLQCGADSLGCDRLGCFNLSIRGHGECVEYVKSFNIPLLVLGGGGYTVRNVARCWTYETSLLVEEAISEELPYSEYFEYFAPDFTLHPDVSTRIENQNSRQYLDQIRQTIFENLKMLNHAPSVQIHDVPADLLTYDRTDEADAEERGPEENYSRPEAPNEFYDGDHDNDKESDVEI
Vascular endothelial growth factor receptor 2, sequence (P35968 whole entry): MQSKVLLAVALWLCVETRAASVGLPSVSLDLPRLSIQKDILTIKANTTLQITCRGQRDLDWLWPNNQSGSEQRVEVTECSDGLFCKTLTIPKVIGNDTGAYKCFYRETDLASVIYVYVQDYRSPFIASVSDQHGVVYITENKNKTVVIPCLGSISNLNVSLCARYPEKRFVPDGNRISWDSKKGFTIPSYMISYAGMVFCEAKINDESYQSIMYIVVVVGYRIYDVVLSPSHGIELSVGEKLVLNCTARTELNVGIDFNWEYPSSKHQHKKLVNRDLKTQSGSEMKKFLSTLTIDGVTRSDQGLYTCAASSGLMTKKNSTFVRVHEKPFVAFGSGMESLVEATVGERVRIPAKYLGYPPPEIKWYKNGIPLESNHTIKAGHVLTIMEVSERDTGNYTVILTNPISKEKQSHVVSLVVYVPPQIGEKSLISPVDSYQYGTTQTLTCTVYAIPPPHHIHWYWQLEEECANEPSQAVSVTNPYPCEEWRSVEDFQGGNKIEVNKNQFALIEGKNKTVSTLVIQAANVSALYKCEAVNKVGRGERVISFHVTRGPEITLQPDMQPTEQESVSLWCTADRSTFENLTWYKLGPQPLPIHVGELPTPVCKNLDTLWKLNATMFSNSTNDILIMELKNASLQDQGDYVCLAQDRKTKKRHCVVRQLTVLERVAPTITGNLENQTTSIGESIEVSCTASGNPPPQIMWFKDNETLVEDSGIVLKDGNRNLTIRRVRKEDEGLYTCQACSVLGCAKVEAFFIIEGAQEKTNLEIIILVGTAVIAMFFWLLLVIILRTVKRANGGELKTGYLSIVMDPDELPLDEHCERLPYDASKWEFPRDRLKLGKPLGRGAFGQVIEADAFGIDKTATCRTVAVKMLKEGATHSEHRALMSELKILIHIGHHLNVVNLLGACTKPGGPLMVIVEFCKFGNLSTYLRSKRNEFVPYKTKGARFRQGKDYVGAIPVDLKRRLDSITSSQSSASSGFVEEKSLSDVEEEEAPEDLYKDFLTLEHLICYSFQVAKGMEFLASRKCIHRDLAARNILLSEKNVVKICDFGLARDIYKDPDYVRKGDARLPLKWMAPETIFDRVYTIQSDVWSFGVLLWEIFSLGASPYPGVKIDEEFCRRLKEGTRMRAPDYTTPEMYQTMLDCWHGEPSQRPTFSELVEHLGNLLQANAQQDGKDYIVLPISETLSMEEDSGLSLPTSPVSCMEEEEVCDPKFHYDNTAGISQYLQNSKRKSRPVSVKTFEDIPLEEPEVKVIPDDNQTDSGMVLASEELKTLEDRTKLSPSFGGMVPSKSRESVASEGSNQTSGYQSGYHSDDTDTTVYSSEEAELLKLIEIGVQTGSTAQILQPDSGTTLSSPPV
Epidermal growth factor receptor, sequence (P00533 whole entry): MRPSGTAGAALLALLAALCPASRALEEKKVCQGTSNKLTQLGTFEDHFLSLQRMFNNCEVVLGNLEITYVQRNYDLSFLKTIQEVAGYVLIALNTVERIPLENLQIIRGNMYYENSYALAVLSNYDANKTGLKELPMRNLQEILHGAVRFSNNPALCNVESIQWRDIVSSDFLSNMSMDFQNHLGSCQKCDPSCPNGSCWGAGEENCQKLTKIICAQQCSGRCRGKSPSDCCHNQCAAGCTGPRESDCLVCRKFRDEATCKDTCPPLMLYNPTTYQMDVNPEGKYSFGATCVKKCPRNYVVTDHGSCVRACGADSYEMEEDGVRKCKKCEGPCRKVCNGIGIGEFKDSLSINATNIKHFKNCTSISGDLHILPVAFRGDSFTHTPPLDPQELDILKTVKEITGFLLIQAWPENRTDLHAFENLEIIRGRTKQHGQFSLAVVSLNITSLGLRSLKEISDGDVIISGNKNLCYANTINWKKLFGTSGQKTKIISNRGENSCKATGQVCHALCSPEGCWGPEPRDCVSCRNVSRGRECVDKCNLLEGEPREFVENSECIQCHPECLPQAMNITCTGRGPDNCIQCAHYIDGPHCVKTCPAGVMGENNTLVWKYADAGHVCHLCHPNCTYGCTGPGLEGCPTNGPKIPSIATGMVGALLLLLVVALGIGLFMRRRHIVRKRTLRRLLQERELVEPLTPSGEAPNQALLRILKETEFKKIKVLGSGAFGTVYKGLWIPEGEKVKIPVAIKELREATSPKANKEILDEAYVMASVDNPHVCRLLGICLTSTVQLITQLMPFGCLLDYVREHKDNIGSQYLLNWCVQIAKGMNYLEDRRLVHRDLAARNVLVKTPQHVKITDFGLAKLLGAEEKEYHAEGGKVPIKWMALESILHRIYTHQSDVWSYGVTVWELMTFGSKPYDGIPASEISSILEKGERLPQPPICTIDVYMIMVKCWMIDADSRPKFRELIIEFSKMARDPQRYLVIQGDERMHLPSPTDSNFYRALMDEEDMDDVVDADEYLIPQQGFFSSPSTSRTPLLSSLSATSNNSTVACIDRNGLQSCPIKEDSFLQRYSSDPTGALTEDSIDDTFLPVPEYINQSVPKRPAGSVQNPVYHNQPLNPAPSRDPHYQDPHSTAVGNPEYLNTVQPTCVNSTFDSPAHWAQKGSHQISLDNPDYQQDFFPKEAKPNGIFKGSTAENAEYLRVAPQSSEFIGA

`COc1ccc(/C=C/C(=O)c2nnn(-c3ccc(Cl)cc3)c2C)cc1OC` showed an IC50 (Histone deacetylase 1) of 1530 nM, an IC50 (Histone deacetylase 2) of 2900 nM and an IC50 (Tubulin) of 9.77 nM. The IC50 (Histone deacetylase 3) was 3000 nM, the IC50 [1] was 36 nM and the IC50 [2] was 388 nM. It also gave an IC50 (Histone deacetylase 8) of 47 nM.
For `CC(C)C[C@H](NC(=O)[C@H](Cc1ccccc1)NC(=O)c1cnccn1)B(O)O` [BORTEZOMIB], the IC50 (Histone deacetylase 1) was 620 nM, the IC50 (Histone deacetylase 2) was 800 nM and the IC50 (Histone deacetylase 3) was 1180 nM. For the same compound, the IC50 (Histone deacetylase 8) was 72 nM.
`COc1cc2ncnc(Nc3ccc(F)c(Cl)c3)c2cc1OCCCN1CCOCC1` [GEFITINIB] gave an Activity (RPMI-8226 [3]) of 80.92 pg/mL.
Compound `CN[C@@H]1C[C@H]2O[C@@](C)([C@@H]1OC)n1c3ccccc3c3c4c(c5c6ccccc6n2c5c31)C(=O)NC4` [STAUROSPORINE] has an Activity (RPMI-8226 [4]) of 0.245 ng/mL, an Activity (RPMI-8226 [5]) of 1.508 ng/mL and an Activity (RPMI-8226 [6]) of 449.8 pg/mL. It also gave an Activity (RPMI-8226 [7]) of 336.16 pg/mL, an Activity (RPMI-8226 [8]) of 24.97 ng/mL and an Activity (RPMI-8226 [9]) of 0.4081 ng/mL.
